Assay results taken from ChEMBL document CHEMBL1129331, “Synthesis and physicochemical, biological, and pharmacological properties of new bile acids amidated with cyclic amino acids” (J Med Chem, 1996).
In brackets after ≈: the same amount, converted by molar mass.

Columns and labels:
[1] = Water solubility was determined; type: ADME; conditions: read-out: WS
Summary of the method: (§1)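 Protonated form; measured on saturated solutions at pH 1.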

[2] = Partition coefficient (logP); type: physicochemical; conditions: octanol/water
Summary of the method: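 Octanol/water partition coefficient of the protonated species, calculated rather than measured.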

[3] = test system: Rattus norvegicus; assay: Secretion of cholesterol in Bile Fistula rats after the iv administration of compound, expressed as the residual secretion rate; type: ADME, organism-based; conditions: in vivo
Summary of the method: (§2)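 Male Sprague-Dawley rats (300-330 g), urethane-anesthetized, bile duct cannulated. After 1 h baseline, sodium salt infused via femoral vein at 10 μmol/min/kg for 1 h; bile collected at 15-min intervals for 3 h. Flow measured gravimetrically; bile acids, cholesterol and phospholipid measured enzymatically. Smax and Tmax read from secretion-time plots; Rs is the rate at hour 3. Mean ± SD, n=6.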

[4] = test system: Rattus norvegicus; assay: Secretion of phospholipid in Bile Fistula rats after the iv administration of compound, expressed as the residual secretion rate i; type: ADME, organism-based; conditions: in vivo; summary of the method: as §2
[5] = test system: Rattus norvegicus; assay: Secretion of Bile in Bile Fistula rats after the iv administration of compound, expressed as the residual secretion rate i; type: ADME, organism-based; conditions: in vivo; summary of the method: as §2
[6] = Relative lipophilicity was determined; type: physicochemical; conditions: C-18 reverse phase HPLC
Summary of the method: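 C-18 reverse-phase HPLC run isocratically at 0.9 mL/min. Mobile phase 65% (v/v) aqueous methanol with 2 mM ammonium acetate, pH 7, so that all bile acids are fully ionized.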

[7] = Acidity constant was determined; type: ADME
[8] = test system: Rattus norvegicus; assay: Secretion of Bile acids in Bile Fistula rats after the iv administration of compound, expressed as the residual secretion rate; type: ADME, organism-based; conditions: in vivo; summary of the method: as §2
[9] = test system: cholylglycine hydrolase; assay: The compound was incubated with cholylglycine hydrolase and tested for determining the stability towards C-24 Deamination; type: ADME; conditions: cholylglycine hydrolase
[10] = Critical Micellar concentration was determined; type: ADME
Summary of the method: (§3)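 Measured in water from surface tension, using the maximum bubble-pressure method.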

[11] = Critical micellar pH was determined
Summary of the method: (§4)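 20 mL of 50 mM bile salt solution titrated with 0.1 M HCl. CMpH is taken as the pH at which precipitate of the protonated form is first seen by turbidity at 500 nm. Confirmed by back-titration with 0.1 M NaOH until the suspension clears.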

[12] = test system: Rattus norvegicus; assay: Secretion of cholesterol in Bile Fistula rats after the iv administration of compound, expressed as the maximum secretion rate i; type: ADME, organism-based; conditions: in vivo; summary of the method: as §2
[13] = test system: Rattus norvegicus; assay: Secretion of phospholipid in Bile Fistula rats after the iv administration of compound, expressed as the maximum secretion rate i; type: ADME, organism-based; conditions: in vivo; summary of the method: as §2
[14] = test system: Rattus norvegicus; assay: Secretion of Bile in Bile Fistula rats after the iv administration of compound, expressed as the maximum secretion rate; type: ADME, organism-based; conditions: in vivo; summary of the method: as §2
[15] = test system: Rattus norvegicus; assay: Calcium output in Bile Fistula rats after iv coinfusion of TCDCA and compound.; type: ADME, organism-based; conditions: in vivo
Summary of the method: (§5)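 Bile fistula Sprague-Dawley rats (200-250 g). TCDCA and test bile acid given as sodium salts, coinfused via jugular vein, each at 8 μmol/min/kg for 1 h. Bile collected at 30-min intervals for 3 h. Calcium, ALP and LDH in bile measured enzymatically; bile acid composition by HPLC (65% methanol, 15 mM ammonium acetate, pH 5.4). Mean ± SD.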

[16] = test system: Rattus norvegicus; assay: Maximum biliary secretion rate of TCDCA after iv coinfusion in Bile fistula rats.; type: ADME, organism-based; conditions: in vivo; summary of the method: as §5
[17] = test system: Rattus norvegicus; assay: Secretion of Bile acids in Bile Fistula rats after the iv administration of compound, expressed as the maximum secretion rate i; type: ADME, organism-based; conditions: in vivo; summary of the method: as §2
[18] = The compound was incubated with human stools and tested for determining the stability towards 7-dehydroxylation; type: ADME, organism-based
Summary of the method: (§6)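 Homogenized fresh human stool (500 mg) in 5 mL chopped meat-glucose medium; bile acid added at 0.05 mM final; 37 °C. Sampled at 0–72 h and stopped with 30% KOH. Bile acids recovered by C-18 solid-phase extraction, then analyzed by TLC and by HPLC with 75% methanol/15 mM ammonium acetate, pH 5.4.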

[19] = test system: Rattus norvegicus; assay: Lactate dehydrogenase in Bile Fistula rats after iv coinfusion of TCDCA and compound.; type: ADME, organism-based; conditions: in vivo; summary of the method: as §5
[20] = test system: Rattus norvegicus; assay: Alkaline phosphatase in Bile Fistula rats after iv coinfusion of TCDCA and compound.; type: ADME, organism-based; conditions: in vivo; summary of the method: as §5
[21] = test system: Rattus norvegicus; assay: Maximum biliary secretion rate of bile acids after iv coinfusion in Bile fistula rats.; type: ADME, organism-based; conditions: in vivo; summary of the method: as §5
[22] = test system: Rattus norvegicus; assay: Bile flow in Bile Fistula rats after iv coinfusion of TCDCA and compound.; type: ADME, organism-based; conditions: in vivo; summary of the method: as §5
[23] = Water solubility of the compound. was determined; type: ADME; conditions: read-out: S; summary of the method: as §1
[24] = Critical Micellar concentration of the compound. was determined; type: ADME; summary of the method: as §3
[25] = Acidity constant of the compound. was determined; type: ADME
[26] = Critical micellar pH of the compound. was determined; summary of the method: as §4
[27] = The compound was incubated with human stools and tested for determining the stability towards 7 dehydroxylation; type: ADME
[28] = The compound was incubated with human stools and tested for determining the stability towards C-24 Deamination; type: ADME, organism-based; conditions: in the assay text read “7-dehydroxylation” for “C-24 Deamination”; summary of the method: as §6

SMILES | solubility [1] | logP [2] | Rs [3] | Rs [4] | Rs [5] | rK [6] | pKa [7] | Rs [8] | half-life [9] | CMC [10] | CMpH [11] | Smax [12] | Smax [13] | Smax [14] | Smax [15] | Smax [16] | Smax [17] | [LDH]max [19] | [ALP]max [20] | Smax [21] | also measured
CO[C@H]1C[C@H](C(=O)O)N(C(=O)CCC(C)C2CC[C@H]3[C@@H]4[C@@H](O)CC5C[C@H](O)CC[C@]5(C)[C@H]4CC[C@]23C)C1 (stereo partly drawn) | 30 µM (≈ 15.6 µg/mL) | 3.86 | 12 nM/min/kg | 0.12 µM/min/kg | 2.64 mL/h/kg | 0.7 | 3.5 | 0.8 µM/min/kg | > 72 h | 29 mM | 6.5 | 28 nM/min/kg | 0.28 µM/min/kg | 5.4 mL/h/kg | 0.71 µM/min/kg | 6.96 µM/min/kg | 11.1 µM/min/kg | 14 UI l-1 | 30 IU/L | 4.67 µM/min/kg | half-life [18]: > 72 h; Smax [22]: 5.04 mL/h/kg
CC(CCC(=O)NCC(=O)O)C1CC[C@H]2[C@@H]3C[C@H](O)C4C[C@H](O)CCC4(C)[C@H]3CCC12C (stereo partly drawn) |  |  |  |  |  |  |  |  | 5 h |  |  |  |  |  |  |  |  |  |  |  | 
C[C@H](CCC(=O)O)[C@H]1CC[C@H]2[C@@H]3C[C@H](O)[C@@H]4C[C@H](O)CC[C@]4(C)[C@H]3CC[C@]12C [HYODEOXYCHOLIC_ACID] |  | 4.27 |  |  |  | 0.89 |  |  |  |  |  |  |  |  |  |  |  |  |  |  | solubility [23]: 15 µM (≈ 5.89 µg/mL); CMC [24]: 14 mM; pKa [25]: 5; CMpH [26]: 8.1
C[C@H](CCC(=O)NCCS(=O)(=O)O)[C@H]1CC[C@H]2[C@@H]3[C@H](O)C[C@@H]4C[C@H](O)CC[C@]4(C)[C@H]3C[C@H](O)[C@]12C [TAUROCHOLIC ACID] |  |  |  |  |  |  |  |  | 4 h |  |  |  |  |  |  |  |  |  |  |  | half-life [27]: 6 h
CC(CCC(=O)N1CCC[C@@H]1C(=O)O)C1CC[C@H]2[C@@H]3C[C@H](O)C4C[C@H](O)CC[C@]4(C)[C@H]3CC[C@]12C (stereo partly drawn) | 52 µM (≈ 25.5 µg/mL) | 4.41 | 46 nM/min/kg | 0.21 µM/min/kg | 2.82 mL/h/kg | 0.94 | 3.9 | 1.4 µM/min/kg | > 72 h | 25 mM | 6.6 | 60 nM/min/kg | 0.34 µM/min/kg | 4.02 mL/h/kg | 0.42 µM/min/kg | 3.88 µM/min/kg | 5.7 µM/min/kg | 95 UI l-1 | 57 IU/L | 3.02 µM/min/kg | half-life [28]: > 72 h; Smax [22]: 4.98 mL/h/kg
